Data taken from PMC6180906 (Biochimica et biophysica acta. Molecular and cell biology …, 2018).
Values joined by “and” are separate entries in the source; they are usually repeats but may differ in a detail not shown here. Identical values can stand only once.

Assays:
[1] = tested on: Acanthamoeba castellanii trophozoites; test: Trophozoite toxicity assay; type: cell-based; conditions: for IC50: Acanthamoeba castellanii, 48 h, read-out: IC50 against trophozoite growth
[2] = tested on: Acanthamoeba castellanii trophozoites; test: Time-dependent killing and regrowth in fresh medium; type: cell-based; conditions: inhibitor at approximate MAC, then fresh medium for a week
[3] = tested on: Acanthamoeba castellanii resting cysts; test: Cysticidal / excystment assay; type: cell-based; conditions: cysts from the SDS-treated process
Acanthamoeba castellanii = type: cell-based
[4] = tested on: Acanthamoeba castellanii trophozoites; test: Trophozoite growth with cholesterol supplement; type: cell-based; conditions: 10μM in DMSO or as FBS
Procedure, shortened: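 Axenic static cultures of strain ATCC 30010 were grown in 5 ml ATCC medium 712 in T-flasks at 25 °C with occasional hand shaking, seeded with about 1×10^4 trophozoites. The medium was supplemented with FBS, per ATCC medium, or with 10 µM cholesterol in DMSO. Cells were counted along the growth curve, with viability by trypan blue exclusion.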

[5] = tested on: Saccharomyces cerevisiae strain GL7; test: GL7 sterol auxotroph growth on sterol supplements; type: cell-based; conditions: sterol supplement, 72 h
Procedure, shortened: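 S. cerevisiae GL7 (lanosterol synthase-defective, ergosterol auxotroph) grown in yeast-peptone-dextrose medium with Tween 80 (15 ml/l) and a sterol supplement at 5 mg/l, or no sterol, for 72 h. Cell density was followed to stationary phase. Sterols were recovered from cells and analysed.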

AcCYP51 [6] = target: T1, AcCYP51 (Acanthamoeba castellanii, UniProt L8GJB3); test: AcCYP51 sterol ligand binding, spectral titration; conditions: for AcCYP51 Kd: progressive titration of 4 M AcCYP51 with sterol in 40% (W/V) HPCP
AcCYP51 [7] = target: T1, AcCYP51; test: CYP51 reconstitution assay, AfCPR1 redox partner, products by GC-MS; type: biochemical; conditions: for Yield of 14-desmethyl product from substrate by AcCYP51 (GCMS): AfCPR1 redox partner; for AcCYP51 AfCPR kcat: CYP51 reconstitution assay, 50 μM sterol, AfCPR redox partner
Ac24-SMT = Ac24-SMT (Acanthamoeba castellanii, UniProt L8GKC5); conditions: sterol 5 μM to 150 μM, 150 μM SAM, 80 μg SMT; cited from earlier work
Ac28-SMT = Ac28-SMT (Acanthamoeba castellanii, UniProt L8GNG7); conditions: sterol 5 μM to 150 μM, 150 μM SAM, 80 μg SMT; cited from earlier work

SMILES | AcCYP51 AfCPR kcat (AcCYP51 [7]) | 24-SMT kcat (Ac24-SMT) | 28-SMT kcat (Ac28-SMT) | also measured
C[C@H](CCCN(C)C)[C@H]1CC[C@@]2(C)[C@@H]3CC[C@H]4C(C)(C)[C@@H](O)CC[C@@]45C[C@@]35CC[C@]12C [25-azacycloartanol] |  |  |  | IC50 [1]: 0.025 µM; MAC (minimum amoebicidal concentration) ([1]; lowest concentration with no visible live trophozoites, 48 hr): 1 to 3 µM; Growth after 48 h treated pellets were transferred to fresh medium [2]: no growth
O=c1[nH]c(=O)n([C@H]2C[C@H](O)[C@@H](CO)O2)cc1F [FUdR, 5-fluor-2-deoxyuridine] |  |  |  | Excystment of resting cysts into trophozoites under treatment [3]: easily excysted into trophozoites by 3 days; Encysted cells alive by trypan blue staining (Acanthamoeba castellanii; cultures with inhibitor at stationary phase of control): > 95%
CC(C)CCC[C@@H](C)[C@H]1CC[C@H]2[C@@H]3CC=C4C[C@@H](O)CC[C@]4(C)[C@H]3CC[C@]12C [cholesterol] |  |  |  | Effect of supplement on trophozoite growth [4]: only a minor stimulation effect
CC(C)[C@@H](C)/C=C/[C@@H](C)[C@H]1CC[C@H]2[C@@H]3CC=C4C[C@@H](O)CC[C@]4(C)[C@H]3CC[C@]12C [compound 1, Ergosta-5,22-dienol] |  |  |  | GL7 cell density at stationary phase / growth arrest [5]: 1 × 10^8 cells/ml
CC(C)[C@@H](C)/C=C/[C@@H](C)[C@H]1CC[C@H]2C3=CC=C4C[C@@H](O)CC[C@]4(C)[C@H]3CC[C@]12C [compound 2, Ergosta-5,7,22-trienol] |  |  |  | GL7 cell density at stationary phase / growth arrest [5]: ~1 × 10^8 cells/ml
CC[C@@H](C=C[C@@H](C)[C@H]1CC[C@H]2[C@@H]3CC=C4C[C@@H](O)CC[C@]4(C)[C@H]3CC[C@]12C)C(C)C [compound 6, Poriferasta-5,22 -dienol] |  |  |  | GL7 cell density at stationary phase / growth arrest [5]: 1 × 10^8 cells/ml
C=C(CC[C@@H](C)[C@H]1CC[C@@]2(C)C3=C(CC[C@]12C)[C@@]1(C)CC[C@H](O)[C@@H](C)[C@@H]1CC3)C(C)C [compound 10] | 0.127 ± 0.00083 s⁻¹ | 0 s⁻¹ | 0 s⁻¹ | Kd (AcCYP51 [6]): 41 ± 3 µM; Yield of 14-desmethyl product from substrate by AcCYP51 (GCMS) (AcCYP51 [7]; listed as obtusifoliol): < 95% and 95%; AcCYP51 AfCPR kcat (AcCYP51 [7]; listed as obtusifoliol): 0.127 s⁻¹
CC[C@@H](C=C[C@@H](C)[C@H]1CC[C@H]2C3=CC=C4C[C@@H](O)CC[C@]4(C)[C@H]3CC[C@]12C)C(C)C [compound 11, Poriferasta-5,7,22-trienol] |  |  |  | GL7 cell density at stationary phase / growth arrest [5]: 1 × 10^8 cells/ml
C=C(CC[C@@H](C)[C@H]1CC[C@H]2C3=CC[C@H]4[C@H](C)[C@@H](O)CC[C@]4(C)[C@H]3CC[C@]12C)C(C)C [compound 14, 4α-Methylergosta-7, 24(28)-dienol] | 0 s⁻¹ | 0 s⁻¹ | 0.0133 ± 0.00067 s⁻¹ | 
CC(C)=CCC[C@@H](C)[C@H]1CC[C@@]2(C)[C@@H]3CC[C@H]4C(C)(C)[C@@H](O)CC[C@@]45C[C@@]35CC[C@]12C [compound 21, Cycloart-24(25)-enol] | 0 s⁻¹ | 0.025 ± 0.0012 s⁻¹ | 0.0075 ± 0.0005 s⁻¹ | Kd (AcCYP51 [6]): 18 ± 5 µM; Yield of 14-desmethyl product from substrate by AcCYP51 (GCMS) (AcCYP51 [7]): no metabolism occurred
C=C(CC[C@@H](C)[C@H]1CC[C@@]2(C)[C@@H]3CC[C@H]4[C@H](C)[C@@H](O)CC[C@@]45C[C@@]35CC[C@]12C)C(C)C [compound 24, 4α-Methylcycloart-24(28)-enol] | 0.00067 ± 0.00017 s⁻¹ |  |  | AcCYP51 Kd (AcCYP51 [6]): No fit; Yield of 14-desmethyl product from substrate by AcCYP51 (GCMS) (AcCYP51 [7]): ~ 1%
C=C(CC[C@@H](C)[C@H]1CC[C@@]2(C)[C@@H]3CC[C@H]4C(C)(C)[C@@H](O)CC[C@@]45C[C@@]35CC[C@]12C)C(C)C [compound 27, Cycloart-24(28)-enol] | 0 s⁻¹ | 0 s⁻¹ | 0.00383 ± 0.00083 s⁻¹ | AcCYP51 Kd (AcCYP51 [6]): No fit
C=C(CCC(C)C1CCC2(C)C3=C(CCC12C)C1(C)CCC(O)C(C)(C)C1CC3)C(C)C (stereo not drawn) [compound 32, Lanosta-8,24(28)-dienol] | 0.0533 ± 0.00067 s⁻¹ |  |  | Kd (AcCYP51 [6]): 51 ± 10 µM
CC(C)=CCC[C@@H](C)[C@H]1CC[C@@]2(C)C3=C(CC[C@]12C)[C@@]1(C)CC[C@H](O)C(C)(C)[C@@H]1CC3 [compound 33, Lanosta-8,24(25)-dienol] | 0.0283 ± 0.00017 s⁻¹ | 0.025 ± 0.00017 s⁻¹ | 0.00383 ± 0.00017 s⁻¹ | Kd (AcCYP51 [6]): 46 ± 3 µM
CC(C)CCC[C@@H](C)[C@H]1CC[C@@]2(C)C3=C(CC[C@]12C)[C@@]1(C)CC[C@H](O)C(C)(C)[C@@H]1CC3 [compound 34, Lanost-8-enol] | 0.0333 ± 3.3e-05 s⁻¹ |  |  | 
CC(C)=CCC[C@@H](C)[C@H]1CC[C@@]2(C)C3=C(CC[C@]12C)[C@@]1(C)CC[C@H](O)C[C@@H]1CC3 [compound 35, 14α-Methylcholest-8,24(25)-dienol] | 0.0267 ± 0.0013 s⁻¹ | 0.025 ± 0.00083 s⁻¹ | 0.0065 ± 0.00033 s⁻¹ | 
CC(C)=CCCC(C)C1CCC2(C)C3=CCC4C(C)(C)C(O)CCC4(C)C3CCC12C (stereo not drawn) [compound 36, Lanosta-7,24(25)-dienol] | 0 s⁻¹ |  |  | 
CC(C)=CCC[C@@H](C)[C@H]1CC[C@@]2(C)C3=C(CC[C@]12C)[C@@]1(C)CC[C@H](O)[C@@H](C)[C@@H]1CC3 [compound 37, 4α, 14α-Dimethylcholesta-8,24(25)-dienol] | 0 s⁻¹ | 0.025 ± 0.00067 s⁻¹ | 0.0123 ± 0.00033 s⁻¹ | 
C[C@@H](c1ncncc1F)[C@](O)(Cn1cncn1)c1ccc(F)cc1F [voriconazole, reference compound] |  |  |  | IC50 [1]: 0.14 µM; Growth after 48 h treated pellets were transferred to fresh medium [2]: a few thousand trophozoites were evident; Number of cells at 48 h (Acanthamoeba castellanii; reduced by a factor of 10, most dead by trypan blue staining): 2–3 × 10^4 cells/ml
